Consider one molecule from ChEMBL document CHEMBL3102750 (J Med Chem, 2013).

Series [1] deals with Plasma. Description: Fraction unbound in Sprague-Dawley rat plasma at 5 uM after 4 hrs by equilibrium dialysis method. Format: ADME, cell-free. In a few lines:
(§1)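 Fraction unbound determined in plasma from rat, cynomolgus monkey and human.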

For series [2], the system named is Plasma. Description: Fraction unbound in cynomolgus monkey plasma at 5 uM after 4 hrs by equilibrium dialysis method. Format: ADME, cell-free, Macaca fascicularis. In a few lines: as §1
Series [3] deals with Cytochrome P450 3A4 (Homo sapiens, UniProt P08684). The series is described as follows: Inhibition of CYP3A4 in human liver microsomes using midazolam as substrate preincubated for 15 mins followed by NADPH addition measured after 8 mins by LC/MS/MS analysis. In kind it is ADME.
Sequence of Cytochrome P450 3A4 (P08684 whole entry): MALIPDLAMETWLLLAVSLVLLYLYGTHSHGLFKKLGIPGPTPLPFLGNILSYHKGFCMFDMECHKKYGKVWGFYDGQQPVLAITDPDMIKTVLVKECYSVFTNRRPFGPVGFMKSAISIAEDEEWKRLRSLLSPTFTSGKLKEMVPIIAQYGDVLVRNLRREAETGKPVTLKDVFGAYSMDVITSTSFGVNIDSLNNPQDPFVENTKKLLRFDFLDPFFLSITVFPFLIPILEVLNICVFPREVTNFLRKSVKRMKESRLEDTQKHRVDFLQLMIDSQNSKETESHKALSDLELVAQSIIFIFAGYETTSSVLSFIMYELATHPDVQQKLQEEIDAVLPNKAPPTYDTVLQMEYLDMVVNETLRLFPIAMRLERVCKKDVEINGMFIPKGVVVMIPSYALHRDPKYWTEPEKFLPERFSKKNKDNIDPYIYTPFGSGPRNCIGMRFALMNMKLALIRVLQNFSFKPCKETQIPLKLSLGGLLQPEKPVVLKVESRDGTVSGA
In series [4] the target is T1, Cytochrome P450 1A2 (Homo sapiens, UniProt P05177).
T1 sequence (P05177 whole entry): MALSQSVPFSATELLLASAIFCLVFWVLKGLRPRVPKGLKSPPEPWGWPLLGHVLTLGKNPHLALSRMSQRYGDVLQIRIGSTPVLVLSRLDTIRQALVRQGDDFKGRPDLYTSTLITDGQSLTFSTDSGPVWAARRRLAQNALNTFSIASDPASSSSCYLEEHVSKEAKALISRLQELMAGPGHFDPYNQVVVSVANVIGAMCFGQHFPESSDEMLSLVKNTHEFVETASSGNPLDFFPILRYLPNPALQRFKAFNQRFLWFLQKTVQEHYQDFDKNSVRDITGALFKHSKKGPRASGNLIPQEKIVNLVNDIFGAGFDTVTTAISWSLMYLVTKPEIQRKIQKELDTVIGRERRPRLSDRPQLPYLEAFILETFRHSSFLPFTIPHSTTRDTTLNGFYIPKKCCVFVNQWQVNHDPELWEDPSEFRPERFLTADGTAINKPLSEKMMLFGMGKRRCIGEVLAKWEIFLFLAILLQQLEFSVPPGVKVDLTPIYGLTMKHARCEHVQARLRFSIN
The series is described as follows: Inhibition of CYP1A2 in human liver microsomes using phenacetin as substrate preincubated for 15 mins followed by NADPH addition measured after 8 mins by LC/MS/MS analysis. In kind it is ADME.

Series [5] in a line: Plasma clearance in Sprague-Dawley rat at 1 mg/kg, iv. In kind it is ADME, organism-based. On the set-up: dose 1 mg/kg, route intravenous.
Series [6] concerns Rattus norvegicus. Description: Volume of distribution at steady state in Sprague-Dawley rat at 1 mg/kg, iv. Format: ADME, organism-based. On the set-up: dose 1 mg/kg, route intravenous. Particulars: in vivo.
Series [7] can be described thus: Oral bioavailability in Sprague-Dawley rat. Format: ADME, organism-based. The settings on record: in vivo.
The nature of series [8]: Cmax in po dosed Sprague-Dawley rat. In kind it is ADME, organism-based. On the set-up: route oral. The settings on record: in vivo.

Regarding `O=C(c1ccc(F)c(F)c1)N1CCN2C(=O)c3ccccc3[C@@]12c1ccc(Cl)cc1`, the Fu was 0.029 in series [1] and 0.001 in series [2]. Besides, the IC50 in series [3] amounted to 16 µM; in series [4], 25 µM. In series [5], this molecule registered a clearance of 2.5 mL/min/kg. Besides, the Vdss in series [6] turned out to be 16 L/kg. In series [7], this molecule came in with a bioavailability of 80%. Besides, the highest level in series [8] (Cmax) was 1400 nM.
